Experimental data taken from ChEMBL document CHEMBL1123247, “Nucleoside conjugates. 7. Synthesis and antitumor activity of 1-beta-D-arabinofuranosylcytosine conjugates of ether lipids” (J Med Chem, 1986).

Columns and labels:
Format in all cases: functional, Mus musculus
L1210 [1] = assay: Antitumor activity against the ic implanted L1210 lymphoid leukemia in mice expressed as optimal dose (1-5qd treatment schedule) required to produce greatest increase in life span was determined
How it was run: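 DBA/2J mice, groups of 6 (26-32 g), got 1 × 10^5 L1210 cells ic on day 0. Dosing was ip starting 24 h later, as a sonicated solution or suspension in 0.9% NaCl with 0.5% Tween-80, over a wide dose range. Mice were followed daily until death. Median survival T/C was taken from survivors per NCI protocols, and ILS = (T/C − 1) × 100. Active range means doses giving ILS ≥25%; optimal dose means greatest ILS.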

L1210 [2] = assay: Antitumor activity against the ip implanted L1210 leukemia in mice expressed as optimal dose (1-5qd treatment schedule) required to produce greatest increase in life span was determined
How it was run: (§1)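 DBA/2J mice, groups of 6 (23-28 g), were inoculated ip with 1 × 10^6 L1210 cells on day 0. Dosing was ip from 24 h, in 0.9% NaCl with 0.5% Tween-80 (sonicated solution or suspension). Mice were observed daily until death or day 45. Median survival T/C followed NCI protocols, and ILS = (T/C − 1) × 100. Active range means doses giving ILS ≥25%; optimal dose means greatest ILS.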

L1210 [3] = assay: Antitumor activity against the ip implanted L1210 leukemia in mice expressed as optimal dose (1 qd treatment schedule) required to produce greatest increase in life span was determined; how it was run: as §1
P388 [4] = assay: Antitumor activity was determined against the ip implanted P388 leukemia in mice by percent increase in life span at 60 mg/kg (1-5qd treatment schedule) dosage; conditions: route intraperitoneal
How it was run: (§2)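 DBA/2J mice, 23-33 g, in groups of 6, were inoculated ip with 1×10^6 P388 cells on day 0. Dosing was ip from 24 h on the stated schedules, in 0.9% NaCl with 0.5% Tween-80 (sonicated solution or suspension). Survival was followed daily until death or 45 days. Median T/C was calculated from survivors per NCI protocols, with ILS = (T/C − 1) × 100.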

P388 [5] = assay: Antitumor activity was determined against the ip implanted P388 leukemia in mice by percent median survival rate (treated/control) at 133 mg/kg (treatment of 1,5,9qd schedule) dosage; >45.0/11.0; conditions: route intraperitoneal; how it was run: as §2
P388 [6] = assay: Antitumor activity was determined against the ip implanted P388 leukemia in mice by 45-day survivors in mice at 60 mg/kg (1-5qd treatment schedule) dosage; conditions: route intraperitoneal; how it was run: as §2
P388 [7] = assay: Antitumor activity against ip implanted P388 leukemia in mice expressed as active dose range (1-5qd treatment schedule) required to produce increase in life span by >25% was determined; Range is 40-80
How it was run: (§3)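 P388 leukemia: 1 × 10^6 cells were given ip on day 0 to DBA/2J mice, groups of 6 (23-33 g). Treatment was ip from 24 h after inoculation, vehicle 0.9% NaCl with 0.5% Tween-80. Mice were observed daily until death or 45 days. Median survival T/C was calculated from survivors per NCI protocols, and ILS = (T/C − 1) × 100. Active range means doses giving ILS ≥25%; optimal dose means greatest ILS.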

P388 [8] = assay: Antitumor activity was determined against the ip implanted P388 leukemia in mice by change in […] at 133 mg/kg (treatment of 1,5,9qd schedule) dosage; conditions: route intraperitoneal
How it was run: (§4)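 P388 leukemia, 1×10^6 cells implanted ip on day 0 into DBA/2J mice, groups of 6 (wt 23-33 g). Dosing ip started 24 h post-inoculation, vehicle 0.9% NaCl containing 0.5% Tween-80. Animals were observed daily until death or 45 days. Outputs were weight change, median survival T/C from survivors per NCI protocols, and %ILS = (T/C − 1) × 100.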

P388 [9] = assay: Antitumor activity was determined against the ip implanted P388 leukemia in mice by change in […] at 60 mg/kg (1-5qd treatment schedule) dosage; conditions: route intraperitoneal; how it was run: as §4
P388 [10] = assay: Antitumor activity was determined against the ip implanted P388 leukemia in mice by percent increase in life span at 133 mg/kg (treatment of 1,5,9qd schedule) dosage; conditions: route intraperitoneal; how it was run: as §2
P388 [11] = assay: Antitumor activity was determined against the ip implanted P388 leukemia in mice by 45-day survivors in mice at 133 mg/kg (treatment of 1,5,9qd schedule) dosage; conditions: route intraperitoneal; how it was run: as §2
P388 [12] = assay: Antitumor activity was determined against the ip implanted P388 leukemia in mice by percent increase in life span at 500 mg/kg (1 qd treatment schedule) dosage; conditions: route intraperitoneal; how it was run: as §2
P388 [13] = assay: Antitumor activity against ip implanted P388 leukemia in mice expressed as active dose range (1 qd treatment schedule) required to produce increase in life span by >25% was determined; Range is 200-500; how it was run: as §3
P388 [14] = assay: Antitumor activity against the ip implanted P388 leukemia in mice expressed as optimal dose (1,5,9qd treatment schedule) required to produce greatest increase in life span was determined; design: unit: mg/kg; how it was run: as §3
P388 [15] = assay: (§5) Antitumor activity against the ip implanted P388 leukemia in mice expressed as optimal dose (1-5qd treatment schedule) required to produce greatest increase in life span was determined; design: unit: mg/kg; how it was run: as §3
P388 [16] = assay: Antitumor activity against the ip implanted P388 leukemia in mice expressed as optimal dose (1 qd treatment schedule) required to produce greatest increase in life span was determined; how it was run: as §3
L1210 [17] = assay: Antitumor activity was determined against the ip implanted L1210 leukemia in mice by change in […] at 400 mg/kg (treatment of 1qd schedule) dosage; conditions: route intraperitoneal
How it was run: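 DBA/2J mice, 6 per group (wt 23-28 g), inoculated ip with 1×10^6 L1210 cells on day 0. Treatment was given ip in 0.9% NaCl with 0.5% Tween-80, starting 24 h later. Weight change was taken on day 8. Mice were observed daily until death or 45 days. Median survival T/C and %ILS = (T/C − 1) × 100 came from survivors per NCI protocols, and 45-day survivors were counted.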

L1210 [18] = assay: Antitumor activity was determined against the ip implanted L1210 leukemia in mice by 45-day survivors in mice at 400 mg/kg (treatment of 1qd schedule) dosage; conditions: route intraperitoneal
How it was run: (§6)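 DBA/2J mice in groups of 6 (wt 23-28 g) were inoculated ip with 1×10^6 L1210 cells on day 0. Dosing was ip from 24 h, in 0.9% NaCl with 0.5% Tween-80 (conjugates sonicated), across a range of doses. Mice were observed daily until death or 45 days. Median T/C was computed from survivors per NCI protocols, and ILS = (T/C − 1)×100.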

L1210 [19] = assay: Antitumor activity was determined against the ip implanted L1210 leukemia in mice by percent increase in life span at 400 mg/kg (treatment of 1qd schedule) dosage; conditions: route intraperitoneal; how it was run: as §6
P388 [20] = assay: as §5; how it was run: as §3
P388 [21] = assay: Antitumor activity was determined against the ip implanted P388 leukemia in mice by percent increase in life span at 500 mg/kg (treatment of 1qd schedule) dosage; conditions: route intraperitoneal; how it was run: as §2
P388 [22] = assay: Antitumor activity was determined against the ip implanted P388 leukemia in mice by 45-day survivors in mice at 500 mg/kg (treatment of 1qd schedule) dosage; conditions: route intraperitoneal; how it was run: as §2
P388 [23] = assay: Antitumor activity was determined against the ip implanted P388 leukemia in mice by change in […] at 500 mg/kg (treatment of 1qd schedule) dosage; conditions: route intraperitoneal; how it was run: as §4

CCCCCCCCCCCCCCCC(=O)OC[C@H](COP(=O)(O)OP(=O)(O)OC[C@H]1O[C@@H](n2ccc(N)nc2=O)[C@@H](O)[C@@H]1O)OC(=O)CCCCCCCCCCCCCCC
Optimal dose (L1210 [1]): 80 mg | Optimal dose (L1210 [2]): 40 mg | Optimal dose (L1210 [3]): 300 mg/kg/day | ILS (P388 [4]): >309 | T/C (P388 [5]): >45% | Survivors (P388 [6]): 5 | Active dose range (P388 [7]): 40 mg/kg/day | Weight change (P388 [8]): -1.43 g mouse-1 | Weight change (P388 [9]): -1.92 g mouse-1 | ILS (P388 [10]): >309 | Survivors (P388 [11]): 4 | ILS (P388 [12]): >309 | Active dose range (P388 [13]): 200 mg/kg/day | Optimal dose (P388 [14]): 133 mg | Optimal dose (P388 [15]): 60 mg | Optimal dose (P388 [16]): 500 mg

CCCCCCCCCCCCCCCCOCC(COP(=O)(O)OP(=O)(O)OC[C@H]1O[C@@H](n2ccc(N)nc2=O)[C@@H](O)[C@@H]1O)OC(=O)CCCCCCCCCCCCCCC (mixture of isomers)
Optimal dose (L1210 [1]): 100 mg | Optimal dose (L1210 [2]): 80 mg | Optimal dose (L1210 [3]): 400 mg/kg/day | Weight change (L1210 [17]): 1.47 g mouse-1 | Survivors (L1210 [18]): 0 | ILS (L1210 [19]): 293 | T/C (P388 [5]): >45% | Weight change (P388 [8]): -0.25 g mouse-1 | ILS (P388 [10]): >309 | Survivors (P388 [11]): 4 | Optimal dose (P388 [14]): 133 mg | Optimal dose (P388 [20]): 60 mg | Optimal dose (P388 [16]): 300 mg

CCCCCCCCCCCCCCCCCCOCC(COP(=O)(O)OP(=O)(O)OC[C@H]1O[C@@H](n2ccc(N)nc2=O)[C@@H](O)[C@@H]1O)OC(=O)CCCCCCCCCCCCCCC (mixture of isomers)
Optimal dose (L1210 [2]): 100 mg | Optimal dose (L1210 [3]): 400 mg/kg/day | Weight change (L1210 [17]): -1 g mouse-1 | Survivors (L1210 [18]): 0 | ILS (L1210 [19]): 257 | ILS (P388 [21]): >309 | ILS (P388 [4]): 109 | Survivors (P388 [22]): 4 | Survivors (P388 [6]): 0 | Active dose range (P388 [7]): 40 mg/kg/day | Weight change (P388 [23]): -0.07 g mouse-1 | Weight change (P388 [9]): -0.12 g mouse-1 | Active dose range (P388 [13]): 200 mg/kg/day | Optimal dose (P388 [14]): 67 mg | Optimal dose (P388 [15]): 60 mg | Optimal dose (P388 [16]): 500 mg

Nc1ccn([C@@H]2O[C@H](CO)[C@@H](O)[C@@H]2O)c(=O)n1 [CYTARABINE]
Optimal dose (L1210 [1]): 300 mg | Optimal dose (L1210 [2]): 200 mg | Optimal dose (L1210 [3]): 400 mg/kg/day | Weight change (L1210 [17]): 2.37 g mouse-1 | Survivors (L1210 [18]): 0 | ILS (L1210 [19]): 19 | ILS (P388 [21]): 36 | Survivors (P388 [22]): 0 | Weight change (P388 [23]): 0.72 g mouse-1 | Optimal dose (P388 [20]): 200 mg | Optimal dose (P388 [16]): 500 mg
